Bioassay records deposited in PubChem BioAssay by The Scripps Research Institute Molecular Screening Center.
In the library only some 2.8% were active in any assay of this set; here they are far more common.
ABHD4 inh: inhibits mouse alpha/beta hydrolase domain 4; 370,000 tested, 0.54% active; Q8VD66; inhibition, % at 8.92 µM; AID 720543; purified mABHD4, FP-Rh probe fluorescence polarization;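 active means inhibition exceeding the mean over every tested compound plus 3 SD, cut at about 30% in these data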;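 further: 0% = plate median of compound wells and 100% = S159A mutant with DMSO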
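assay system = mABHD4 protein | compound dosing = single nominal dose of 8.92 µM, 0.89% DMSO final | read-out basis = percent inhibition of probe binding, normalized to plate controls | schedule = Enzyme–compound pre-incubation 45 min, then probe 60 min, both 25 °C | detection = fluorescence polarization, excitation 525 nm, emission 598 nm, BODIPY TMR filters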
PAFAH1B2 FP inh: blocks human PAF acetylhydrolase 1b catalytic subunit 2 | AID 492953 | inhibition, % at 3.39 µM | 340,000 tested, 1.2% active | P68402 | recombinant PAFAH1B2, FP-rhodamine activity probe, fluorescence polarization;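 active means inhibition above the mean of all tested compounds plus 3 SD, cut at about 24% in these data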;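 further: 0% = enzyme with DMSO and 100% = wells lacking PAFAH1B2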
Target sequence (P68402 whole entry, looked up): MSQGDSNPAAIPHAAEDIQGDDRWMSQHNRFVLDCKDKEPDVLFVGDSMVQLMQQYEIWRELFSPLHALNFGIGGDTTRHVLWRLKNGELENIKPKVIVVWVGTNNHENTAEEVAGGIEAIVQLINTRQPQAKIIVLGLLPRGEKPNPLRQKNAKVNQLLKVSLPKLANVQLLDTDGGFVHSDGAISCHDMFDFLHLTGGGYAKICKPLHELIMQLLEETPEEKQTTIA
HTRA1 inhibitor: inhibitors of human serine peptidase HTRA1 | inhibition, % at 5.96 µM | recombinant HTRA1, FP-rhodamine activity-based probe, fluorescence polarization | AID 504803 | Q92743 | 340,000 tested, 0.5% active; in the data active means inhibition above about 36%;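 further: 0% = enzyme with DMSO and 100% = wells lacking enzyme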
PAFAH1B3 FP inh: blocks human PAF acetylhydrolase 1B catalytic subunit 3. AID 492972. Q15102. 340,000 tested, 0.28% active. recombinant PAFAH1B3, FP-rhodamine probe, fluorescence polarization. inhibition, % at 3.39 µM;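 active means inhibition above the screen-wide average of all tested compounds plus 3 SD, cut at about 25% in these data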;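 further: 0% = enzyme with DMSO only and 100% = wells lacking PAFAH1B3 protein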
pPAFAH inh: pPAFAH (human) enzyme inhibition; Q13093; inhibition, % at 3.39 µM; 330,000 tested, 1.5% active; recombinant pPAFAH, FP-rhodamine probe fluorescence polarization;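 active means inhibition above the mean inhibition across the screen plus 3 SD, cut at about 25% in these data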;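 further: inhibitors block binding of the rhodamine activity-based probe so polarization drops; 0% = enzyme with DMSO and 100% = wells lacking pPAFAH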
Target sequence (Q13093 whole entry, looked up): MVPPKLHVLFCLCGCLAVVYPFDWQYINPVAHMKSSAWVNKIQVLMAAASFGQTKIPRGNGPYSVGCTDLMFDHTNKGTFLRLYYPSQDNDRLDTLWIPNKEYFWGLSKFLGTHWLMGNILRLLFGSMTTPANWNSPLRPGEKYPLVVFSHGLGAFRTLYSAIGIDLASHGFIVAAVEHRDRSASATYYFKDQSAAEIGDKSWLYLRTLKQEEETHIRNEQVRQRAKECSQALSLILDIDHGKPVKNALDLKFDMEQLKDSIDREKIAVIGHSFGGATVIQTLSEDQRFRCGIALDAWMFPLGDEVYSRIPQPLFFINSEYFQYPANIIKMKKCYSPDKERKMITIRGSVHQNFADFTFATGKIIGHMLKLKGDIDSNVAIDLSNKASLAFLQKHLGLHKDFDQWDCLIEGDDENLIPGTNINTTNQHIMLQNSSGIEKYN
PAFAH2 FP inh: inhibitors of human PAFAH2; AID 492956; Q99487; inhibition, % at 3.39 µM; recombinant PAFAH2, FP-rhodamine activity probe, fluorescence polarization; 340,000 tested, 0.99% active;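 active means inhibition above the mean over all tested compounds plus 3 SD, cut at about 30% in these data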;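 further: inhibitors block probe labeling of enzyme so polarization drops; 0% = enzyme with DMSO and 100% = wells lacking PAFAH2 protein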
pPAFAH confirm: confirmation of human plasma PAF acetylhydrolase (pPAFAH) inhibitors; shares compounds with pPAFAH inh; recombinant pPAFAH, FP-Rh probe fluorescence polarization; inhibition, % at 3.39 µM; 2,300 tested, 72% active; AID 463230;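 active means mean inhibition of the triplicate above the hit cutoff set for the earlier primary screen, cut at about 25% in these data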;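 further: 0% = enzyme with DMSO and 100% = wells lacking pPAFAH enzyme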
PAFAH2 confirm: PAFAH2 (human) inhibition, confirmed | shares compounds with PAFAH2 FP inh | recombinant PAFAH2, FP-rhodamine activity probe, fluorescence polarization | inhibition, % at 3.39 µM | 2,300 tested, 65% active;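 active means mean inhibition over three repeats above a set limit taken from the earlier primary screen, cut at about 30% in these data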;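 further: inhibitor blocks binding of rhodamine activity probe so polarization falls; 0% = enzyme with DMSO and 100% = wells lacking PAFAH2 protein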
HTRA1 conf: HTRA1 (human) inhibition, confirmation; shares compounds with HTRA1 inhibitor; recombinant HTRA1, FP-rhodamine activity-based probe, fluorescence polarization; inhibition, % at 5.96 µM; 1,600 tested, 66% active;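 active means mean inhibition over three repeats above a set limit taken from the earlier primary screen, cut at about 37% in these data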;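 further: 0% = HTRA1 with DMSO and 100% = wells lacking HTRA1; inhibitors block probe binding so polarization drops and inhibition rises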
ABHD4 confirm: confirmation of mouse ABHD4 inhibitors. 1,800 tested, 55% active. AID 720658. shares compounds with ABHD4 inh. purified mABHD4, FP-Rh probe fluorescence polarization. inhibition, % at 8.92 µM;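 active means mean inhibition across replicates above the hit cutoff set in the primary screen, cut at about 30% in these data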;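 further: 0% = wild-type ABHD4 with DMSO and 100% = catalytically dead S159A mutant with DMSO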
The depositor's hits bear a star; / = not tested or not shown.

SMILES	ABHD4 inh	PAFAH1B2 FP inh	HTRA1 inhibitor	PAFAH1B3 FP inh	pPAFAH inh	PAFAH2 FP inh	PAFAH2 confirm	others
COC(=O)C1=C(c2ccccc2)C[C@@H]2CC[C@H]1N2C(=O)NCc1ccc(C(F)(F)F)cc1	3	-3	-18	2	9	1	/
CN1CC[C@@H]2CN[C@H](c3ccccc3Br)C[C@@H]21	7	/	/	/	/	/	/
Cn1cccc1/C=C1\C(=O)NC(=O)N(Cc2ccccc2Cl)C1=O	5	2	21	3	/	30*	11
Cc1cc(/C=C2/C(=O)NC(=O)N(Cc3ccco3)C2=O)c(C)n1-c1ccccc1	-3	10	-5	12	12	33*	23
CN1C(=O)C(=Cc2ccc(SC3CCCCC3)o2)C(=O)N(C)C1=O	2	20	-10	-2	12	30*	33*
N#CCC[C@H]1CC[C@]2(CCCN(Cc3ccccn3)C2)O1	4	/	/	/	/	/	/
Oc1ccccc1/C=N/NP(=S)(c1ccccc1)c1ccccc1	-36	-2	-31	0	-2	-13	/
Cc1cccc(NC(=O)COC(=O)c2cc(C)n(C3CC3)c2C)c1	5	8	-31	2	5	40*	2
O=C(CN1CC(c2ccccc2)CC1=O)Nc1ccccc1 (stereo not given)	0	-2	-5	1	0	44*	25
O=C1NC(=S)N(c2ccccc2)C(=O)/C1=C/c1ccco1	18	2	5	6	24	30*	59*
O=C(COC(=O)c1ccc(O)cc1)Nc1ccc(Cl)cc1C(=O)c1ccccc1	-48	2	-68	1	5	63*	61*
Cc1cc(C)cc(OCCOc2cccc(C=C3C(=O)NC(=O)NC3=O)c2)c1	-3	-3	-46	8	12	-3	/
COc1cc2c(cc1OC)-c1c3c(cc4c1[C@@H](C2)N(C)CC4)OCO3	10	-6	10	16	18	2	/
CC(=O)Nc1ccc(OC(=O)N2CCCCC2)cc1	-4	5	0	8	0	4	/
O=C(c1cc2c(s1)-c1ccccc1OC2)N1CCC2(CC1)OCCO2	0	4	-2	2	19	31*	18
O=C1NC(=O)N(CCC2=CCCCC2)C(=O)/C1=C\c1cccs1	-28	9	-1	6	4	55*	46*
COc1ccc(-n2c(-c3ccc(C)cc3)nc3ccccc3c2=O)cc1	-9	5	-7	3	4	1	/
O=C(CNS(=O)(=O)c1ccc(Br)s1)N1CCC2(CC1)OCCO2	0	11	-2	8	7	36*	18
Cc1cc(C)cc(N2C(=O)NC(=O)/C(=C\c3cccn3-c3ccccc3)C2=O)c1	-4	18	2	-5	5	46*	34*
C[C@H](Cc1ccc(OCC(=O)O)cc1)NC[C@H](O)c1cccc(Cl)c1	13	/	/	/	/	/	/
COc1ccc(Br)cc1CNCCc1ccc2c(c1)OCO2	7	5	8	3	-3	0	/
CSc1ccc(C(c2c(O)c3ccccc3oc2=O)c2c(C)n(C)n(-c3ccccc3)c2=O)cc1 (stereo not given)	0	3	-7	11	6	40*	27
CC(C)[C@@]1(NC(=O)[C@@H]2C[C@@H]3c4cccc5[nH]cc(c45)C[C@H]3N(C)C2)O[C@@]2(O)[C@@H]3CCCN3C(=O)[C@H](Cc3ccccc3)N2C1=O	5	3	-2	8	3	-2	/
CN1C(=O)[C@@]23C[C@]4(c5c[nH]c6ccccc56)c5ccccc5N(S(=O)(=O)c5ccccc5)[C@@H]4N2C(=O)[C@@H]1SS3	-5	/	/	/	/	/	/
N=c1c2c(-c3ccccc3)c(-c3ccccc3)n(Cc3ccccc3)c2ncn1C1CCC(O)CC1 (stereo not given)	7	/	/	/	/	/	/
SMILES	ABHD4 inh	PAFAH1B2 FP inh	HTRA1 inhibitor	PAFAH1B3 FP inh	pPAFAH inh	PAFAH2 FP inh	PAFAH2 confirm	others
Cc1ccc(/C=C2\C(=O)NC(=O)N(CC3CCCO3)C2=O)s1 (stereo not given)	0	5	4	2	0	33*	8
CN1C(=O)/C(=C/c2cccn2-c2ccc3ccccc3c2)C(=O)NC1=S	65*	39*	60*	9	39*	39*	/	pPAFAH confirm=13;HTRA1 conf=12;ABHD4 confirm=3
Cn1cc(C(=O)OCC(=O)NC2CCCC2)c2ccccc21	-3	-2	-6	0	5	59*	37*
Cc1c(C(c2ccc(Cl)cc2Cl)c2c(O)c3ccccc3oc2=O)c(=O)n(-c2ccccc2)n1C (stereo not given)	-126	3	-1	3	2	39*	33*
Cc1ccc(S(=O)(=O)Nc2cc(C(=O)N3CCC4(CC3)OCCO4)ccc2N2CCCCC2)cc1	-1	7	-7	3	21	60*	49*
CCc1cc(OC)c(CCN)cc1OC	3	/	/	/	/	/	/
CC[C@H](C(N)=O)N1CCCC1=O	2	/	/	/	/	/	/
CC(=O)Nc1ccc(C(=O)OCC(=O)Nc2ccc(Cl)cc2C(=O)c2ccccc2)cc1	-16	-9	-29	-7	-8	69*	73*
N[C@@H](CCl)C(=O)O	2	1	2	4	-2	0	/
COc1ccc2nc(-c3ccc(CN4CCC(n5nnc6ccccc65)CC4)cc3)c(-c3ccccc3)nc2c1	-12	/	/	/	/	/	/
Cc1ccc(N2Cc3ccccc3-n3nncc3C2)cc1	9	/	/	/	/	/	/
Cc1cccc2nc(-c3ccccc3)c(-c3ccc(CN4CCC(n5c(=O)[nH]c6cc(Cl)ccc65)CC4)cc3)nc12	-19	/	/	/	/	/	/
CC[C@H](C)[C@@H]1OC(=O)[C@H](C(C)C)N(C)C(=O)[C@H](C(C)C)NC(=O)[C@@H](C)[C@@H](CCCC#CBr)OC(=O)[C@H](C(C)C)N(C)C(=O)C2CCCN2C1=O (stereo not given in full)	5	/	/	/	/	/	/
COc1ccc(-c2nc3ccccc3c(=O)o2)cc1	-4	3	7	-3	-4	78*	71*
Cn1cccc1/C=C1/C(=O)NC(=O)N(C(C)(C)C)C1=O	6	3	7	3	2	0	/
COc1ccc(/C=C2/C(=O)N(Cc3ccco3)C(=O)N(C(C)C)C2=O)cc1	-48	1	-8	1	11	30*	-1
Nc1ccc(Br)cc1	2	6	7	5	/	1	/
